Experimental data reported in ChEMBL document CHEMBL4619796, “Discovery of 3-Quinazolin-4(3H)-on-3-yl-2,N-dimethylpropanamides as Orally Active and Selective PI3Kα Inhibitors” (ACS Med Chem Lett, 2020).

Assays:
BT-474 = assay: Antitumor activity against PI3KCA mutant human BT474 cells xenografted in BALB/c nude mouse assessed as tumor growth inhibition at 30 mg/kg, po administered once daily for 21 days by caliper method relative to control; assay type: functional; conditions: BT-474, po, 504 h, read-out: TGI
Summary of the method: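 BT-474 (PIK3CA mutant human breast ductal carcinoma) subcutaneous xenografts in Balb/c nude mice. Oral dosing once daily for 21 days. Vehicle 0.5% MC + 0.2% Tween 80. Read-out is tumor growth inhibition.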

[1] = biological target: Phosphatidylinositol 4,5-bisphosphate 3-kinase catalytic subunit beta isoform (Homo sapiens, UniProt P42338); assay: Inhibition of PI3Kbeta in human MDA-MB-468 cells assessed as reduction in AKT phosphorylation at residue S473 measured after 30 mins by sandwich ELISA
Mus musculus [2] = assay: In vivo inhibition of PI3K in po dosed BALB/c nude mouse xenografted with PI3KCA mutant human BT474 cells assessed as reduction in AKT phosphorylation administered once daily measured after 1 to 4 hrs by Western blot analysis; assay type: functional, organism-based; conditions: BT-474
Summary of the method: (§1)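 Mice bearing BT-474 subcutaneous xenografts were dosed orally in vehicle 0.5% MC + 0.2% Tween 80. Tumor Akt phosphorylation was assessed for time and dose dependence.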

Mus musculus [3] = assay: In vivo inhibition of PI3K in BALB/c nude mouse xenografted with PI3KCA mutant human BT474 cells assessed as reduction in AKT phosphorylation at 15 to 40 mg/kg, po administered once daily by Western blot analysis; assay type: functional, organism-based; conditions: BT-474, TDE = time-dependent effect; summary of the method: as §1
[4] = Half life in Sprague-Dawley rat at 1 mg/kg, iv by HPLC analysis; assay type: ADME, organism-based; conditions: in vivo
[5] = Protein binding in human plasma measured after 4 hrs by LC-MS/MS analysis; assay type: ADME, cell-free; conditions: read-out: PPB (converted)
[6] = Protein binding in CD-1 mouse plasma measured after 4 hrs by LC-MS/MS analysis; assay type: ADME, cell-free; conditions: read-out: PPB (converted)
[7] = Metabolic stability in human liver microsomes assessed as parent compound remaining at 10 uM preincubated for 10 mins in water bath followed by NADPH addition and measured after 60 mins by LC-MS/MS analysis; assay type: ADME, Microsome; conditions: read-out: Stability
[8] = Half life in BALB/c mouse at 1 mg/kg, iv by HPLC analysis; conditions: in vivo

Phosphatidylinositol 4,5-bisphosphate 3-kinase catalytic subunit beta isoform, sequence (P42338 whole entry, canonical isoform): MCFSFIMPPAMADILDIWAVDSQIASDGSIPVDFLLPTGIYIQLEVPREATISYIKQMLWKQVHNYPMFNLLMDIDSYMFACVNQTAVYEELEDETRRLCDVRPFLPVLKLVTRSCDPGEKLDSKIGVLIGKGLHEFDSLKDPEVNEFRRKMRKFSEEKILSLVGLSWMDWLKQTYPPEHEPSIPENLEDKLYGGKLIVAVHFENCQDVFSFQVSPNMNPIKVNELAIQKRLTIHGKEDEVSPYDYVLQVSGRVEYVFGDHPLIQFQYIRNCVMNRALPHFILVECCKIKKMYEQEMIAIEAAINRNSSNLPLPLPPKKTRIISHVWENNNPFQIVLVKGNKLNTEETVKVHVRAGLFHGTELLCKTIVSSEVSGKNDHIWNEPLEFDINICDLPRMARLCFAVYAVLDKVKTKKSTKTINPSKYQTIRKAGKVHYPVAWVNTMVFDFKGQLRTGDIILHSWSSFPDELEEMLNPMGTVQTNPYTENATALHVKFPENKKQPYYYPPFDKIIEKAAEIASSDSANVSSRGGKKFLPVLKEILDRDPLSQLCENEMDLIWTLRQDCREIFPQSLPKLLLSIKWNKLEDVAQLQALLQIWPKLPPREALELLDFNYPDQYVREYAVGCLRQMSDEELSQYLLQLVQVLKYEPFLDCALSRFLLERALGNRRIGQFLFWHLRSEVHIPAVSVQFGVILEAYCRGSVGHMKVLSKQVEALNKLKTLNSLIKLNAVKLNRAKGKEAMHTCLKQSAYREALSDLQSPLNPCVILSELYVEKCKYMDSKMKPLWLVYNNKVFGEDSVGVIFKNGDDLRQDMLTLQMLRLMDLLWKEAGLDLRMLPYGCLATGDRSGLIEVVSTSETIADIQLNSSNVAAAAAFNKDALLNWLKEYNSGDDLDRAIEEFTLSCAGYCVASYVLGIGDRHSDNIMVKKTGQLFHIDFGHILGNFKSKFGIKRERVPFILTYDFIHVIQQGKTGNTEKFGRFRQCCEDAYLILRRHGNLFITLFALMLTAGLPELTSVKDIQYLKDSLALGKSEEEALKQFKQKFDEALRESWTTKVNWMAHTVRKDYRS

## CNC(=O)[C@H](C)Cn1cnc2ccc(-c3cnc(OC)c(NS(=O)(=O)c4ccc(F)cc4Cl)c3)cc2c1=O
BT-474
  inhibition in vivo at 30 mg/kg: 73%
[1]
  IC50: 1390 nM
Mus musculus [2]
  inhibition: Dose-dependent effect
Mus musculus [3]
  inhibition: Tde
[4]
  half-life: 1.22 h
[5]
  fraction unbound at 4 h: 0.014
[6]
  fraction unbound at 4 h: 0.014
[7]
  remaining at 1 h, 10 µM: 44.6%
[8]
  half-life: 0.966 h
